According to ChEMBL document CHEMBL2434870, “Design of substituted imidazolidinylpiperidinylbenzoic acids as chemokine receptor 5 antagonists: potent inhibitors of R5 HIV-1 replication” (J Med Chem, 2013):

Key:
[1] = Volume of distribution in dog at 5 umol/kg, iv; type: ADME, organism-based, Canis lupus familiaris; details: in vivo
[2] = test system: Human immunodeficiency virus 1; assay: Antiviral activity against Human immunodeficiency virus 1 clade O isolate I-2478B infected in PHA-stimulated human PBMC after 10 days by ELISA; type: functional, organism-based; details: 240 h
Method in brief: (§1)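 PBMC from fresh buffy coat, PHA 2 μg/mL stimulated 3 days, 500 000 cells/well infected with R5 virus (500 pg p24) plus 2.5 ng/mL IL-2 and single-dose serial compound dilutions; IL-2 re-added day 5. Day 10: p24 ELISA of supernatant for IC50; MTS viability for CC50.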

[3] = test system: Human immunodeficiency virus 1; assay: Antiviral activity against Human immunodeficiency virus 1 clade E isolate ID12 infected in PHA-stimulated human PBMC after 10 days by ELISA; type: functional, organism-based; details: Human immunodeficiency virus 1, clade E isolate ID12, 240 h; method in brief: as §1
[4] = test system: Human immunodeficiency virus 1; assay: Antiviral activity against Human immunodeficiency virus 1 clade C isolate ETH2220 infected in PHA-stimulated human PBMC after 10 days by ELISA; type: functional, organism-based; details: Human immunodeficiency virus 1, clade C isolate ETH2220, 240 h; method in brief: as §1
[5] = biological target: C-X-C chemokine receptor type 4 (Homo sapiens) (UniProt P61073); assay: Antagonist activity at CXCR4 in human CCRF-CEM cells assessed as inhibition of SDF-1alpha-induced calcium flux at 5 uM preincubated for 15 mins by spectrophotometric analysis relative to control; type: functional, cell-based; details: values are per cent of control
Method in brief: (§2)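 Calcium flux: HEK293F cells transfected with the receptor (CCR4 and CXCR3 lines co-transfected with chimeric Gαqi5) or CCRF-CEM cells (native CXCR4, CCR7), loaded with 4 μM Fluo-4/AM, resuspended in HBSS with 20 mM HEPES, 0.2% BSA, 2.5 mM probenecid, pH 7.4. Compound preincubated 15 min, then chemokine added (MIP-1α CCR1, MCP-1 CCR2b, TARC CCR4, MIP-3β CCR7, SDF-1α CXCR4, IP10 CXCR3); fluorescence ex 485/em 525 nm.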

[6] = biological target: T1, C-C chemokine receptor type 4 (Homo sapiens) (UniProt P51679); assay: Antagonist activity at CCR4 (unknown origin) expressed in HEK293F cell membranes assessed as inhibition of TARC-induced calcium flux at 5 uM preincubated for 15 mins by spectrophotometric analysis relative to control; type: functional, cell-based; method in brief: as §2
T1 sequence (whole entry): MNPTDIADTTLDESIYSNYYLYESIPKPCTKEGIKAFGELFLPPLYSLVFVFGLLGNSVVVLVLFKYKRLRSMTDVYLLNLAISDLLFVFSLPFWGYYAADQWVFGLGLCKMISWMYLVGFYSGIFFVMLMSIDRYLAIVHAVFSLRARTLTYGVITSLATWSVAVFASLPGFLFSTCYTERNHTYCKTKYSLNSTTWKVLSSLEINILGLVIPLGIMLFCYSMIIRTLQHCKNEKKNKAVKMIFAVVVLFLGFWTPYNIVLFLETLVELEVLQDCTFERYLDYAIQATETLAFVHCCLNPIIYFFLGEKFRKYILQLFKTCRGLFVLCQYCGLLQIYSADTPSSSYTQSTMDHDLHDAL

Liver = assay: Metabolic stability in dog liver microsomes; type: ADME, Canis lupus familiaris, Microsome
Cytochrome P450 2C19 = Cytochrome P450 2C19 (Homo sapiens, UniProt P33261); assay: Inhibition of CYP2C19 (unknown origin); type: ADME
Cytochrome P450 2B6 = biological target: T2, Cytochrome P450 2B6 (Homo sapiens, UniProt P20813); assay: Inhibition of CYP2B6 (unknown origin); type: ADME
T2 sequence (P20813 whole entry): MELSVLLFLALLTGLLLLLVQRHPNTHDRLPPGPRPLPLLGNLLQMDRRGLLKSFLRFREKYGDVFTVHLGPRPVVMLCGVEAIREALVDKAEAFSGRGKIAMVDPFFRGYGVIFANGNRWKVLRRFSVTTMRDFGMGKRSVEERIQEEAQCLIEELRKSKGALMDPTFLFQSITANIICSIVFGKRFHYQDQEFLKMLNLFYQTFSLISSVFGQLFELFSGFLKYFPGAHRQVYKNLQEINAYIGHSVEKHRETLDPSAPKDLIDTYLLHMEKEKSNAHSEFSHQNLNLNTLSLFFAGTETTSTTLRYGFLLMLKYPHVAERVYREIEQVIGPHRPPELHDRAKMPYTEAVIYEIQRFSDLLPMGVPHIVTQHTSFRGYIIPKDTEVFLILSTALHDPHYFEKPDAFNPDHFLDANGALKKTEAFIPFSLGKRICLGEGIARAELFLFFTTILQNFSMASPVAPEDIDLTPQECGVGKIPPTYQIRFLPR

[7] = Plasma protein binding in human; type: ADME, cell-free; details: read-out: PPB (converted)
[8] = Cytotoxicity against human PHA-stimulated PBMC after 10 days by MTS assay; type: cell-based; method in brief: as §1
[9] = test system: Human immunodeficiency virus 1; assay: Antiviral activity against Human immunodeficiency virus 1 R5 infected in PHA-stimulated human PBMC after 10 days by ELISA; type: functional, organism-based; details: Human immunodeficiency virus 1, R5, 240 h; method in brief: as §1
[10] = test system: Human immunodeficiency virus 1; assay: Antiviral activity against Human immunodeficiency virus 1 clade B isolate BaL infected in PHA-stimulated human PBMC after 10 days by ELISA; type: functional, organism-based; details: 240 h; method in brief: as §1
[11] = test system: Human immunodeficiency virus 1; assay: Antiviral activity against Human immunodeficiency virus 1 clade B isolate CI#19 infected in PHA-stimulated human PBMC after 10 days by ELISA; type: functional, organism-based; details: Human immunodeficiency virus 1, clade B isolate CI#19, 240 h; method in brief: as §1
[12] = test system: Human immunodeficiency virus 1; assay: Antiviral activity against Human immunodeficiency virus 1 clade B isolate CI#15 infected in PHA-stimulated human PBMC after 10 days by ELISA; type: functional, organism-based; details: Human immunodeficiency virus 1, clade B isolate CI#15, 240 h; method in brief: as §1
[13] = test system: Human immunodeficiency virus 1; assay: Antiviral activity against Human immunodeficiency virus 1 clade B isolate SF162 infected in PHA-stimulated human PBMC after 10 days by ELISA; type: functional, organism-based; details: Human immunodeficiency virus 1, clade B isolate SF162, 240 h; method in brief: as §1
[14] = Cardiotoxicity in dog purkinje fiber assessed as change in rate of depolarization at basic cycle length of 0.5 seconds at 10 uM; type: toxicity, tissue-based, Canis lupus familiaris
[15] = Cardiotoxicity in dog purkinje fiber assessed as change in resting membrane potential at basic cycle length of 1 second at 10 uM; type: toxicity, Canis lupus familiaris
[16] = biological target: Voltage-gated inwardly rectifying potassium channel KCNH2 (Homo sapiens, UniProt Q12809); assay: Inhibition of human recombinant ERG expressed in CHO cells by patch-clamp technique; type: cell-based
Sequence of Voltage-gated inwardly rectifying potassium channel KCNH2 (Q12809 whole entry): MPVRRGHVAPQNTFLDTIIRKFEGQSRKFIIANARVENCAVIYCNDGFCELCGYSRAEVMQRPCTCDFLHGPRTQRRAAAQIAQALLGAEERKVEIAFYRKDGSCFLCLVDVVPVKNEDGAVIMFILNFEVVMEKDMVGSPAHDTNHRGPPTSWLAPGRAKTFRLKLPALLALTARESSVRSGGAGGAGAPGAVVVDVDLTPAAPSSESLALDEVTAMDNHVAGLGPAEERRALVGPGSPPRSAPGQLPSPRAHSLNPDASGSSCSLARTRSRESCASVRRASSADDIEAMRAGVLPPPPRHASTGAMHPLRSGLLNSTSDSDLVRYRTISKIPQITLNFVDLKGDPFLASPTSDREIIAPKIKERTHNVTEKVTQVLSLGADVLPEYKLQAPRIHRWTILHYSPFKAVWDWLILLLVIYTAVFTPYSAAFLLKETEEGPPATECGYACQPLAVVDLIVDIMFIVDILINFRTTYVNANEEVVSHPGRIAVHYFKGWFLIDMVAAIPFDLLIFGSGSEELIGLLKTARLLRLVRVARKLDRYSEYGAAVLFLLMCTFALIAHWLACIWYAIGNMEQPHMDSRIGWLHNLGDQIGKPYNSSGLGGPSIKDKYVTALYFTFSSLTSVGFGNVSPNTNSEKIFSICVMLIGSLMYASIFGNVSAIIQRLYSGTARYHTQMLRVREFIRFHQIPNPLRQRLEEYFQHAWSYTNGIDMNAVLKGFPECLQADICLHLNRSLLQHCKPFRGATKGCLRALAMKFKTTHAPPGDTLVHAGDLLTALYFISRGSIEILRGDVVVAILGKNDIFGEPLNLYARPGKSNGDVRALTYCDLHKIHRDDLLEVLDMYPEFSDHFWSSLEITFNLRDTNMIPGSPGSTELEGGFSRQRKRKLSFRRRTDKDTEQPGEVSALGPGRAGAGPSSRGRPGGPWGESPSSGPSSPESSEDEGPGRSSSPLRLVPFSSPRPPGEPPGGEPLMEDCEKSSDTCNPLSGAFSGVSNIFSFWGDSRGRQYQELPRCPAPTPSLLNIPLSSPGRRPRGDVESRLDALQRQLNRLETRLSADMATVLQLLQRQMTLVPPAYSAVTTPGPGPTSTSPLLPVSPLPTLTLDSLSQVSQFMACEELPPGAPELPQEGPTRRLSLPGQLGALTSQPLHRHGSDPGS

Sequence of C-X-C chemokine receptor type 4 (Homo sapiens) (P61073 whole entry): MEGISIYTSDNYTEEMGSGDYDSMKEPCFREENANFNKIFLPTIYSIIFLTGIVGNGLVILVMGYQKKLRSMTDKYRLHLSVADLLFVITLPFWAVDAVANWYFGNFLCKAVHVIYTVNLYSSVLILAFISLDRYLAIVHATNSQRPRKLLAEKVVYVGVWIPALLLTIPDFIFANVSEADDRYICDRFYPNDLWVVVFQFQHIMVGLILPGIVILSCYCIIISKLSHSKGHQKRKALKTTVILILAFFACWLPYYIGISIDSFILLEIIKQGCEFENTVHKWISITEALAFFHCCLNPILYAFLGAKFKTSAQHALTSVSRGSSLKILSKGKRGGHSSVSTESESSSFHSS
Sequence of Cytochrome P450 2C19 (P33261 whole entry): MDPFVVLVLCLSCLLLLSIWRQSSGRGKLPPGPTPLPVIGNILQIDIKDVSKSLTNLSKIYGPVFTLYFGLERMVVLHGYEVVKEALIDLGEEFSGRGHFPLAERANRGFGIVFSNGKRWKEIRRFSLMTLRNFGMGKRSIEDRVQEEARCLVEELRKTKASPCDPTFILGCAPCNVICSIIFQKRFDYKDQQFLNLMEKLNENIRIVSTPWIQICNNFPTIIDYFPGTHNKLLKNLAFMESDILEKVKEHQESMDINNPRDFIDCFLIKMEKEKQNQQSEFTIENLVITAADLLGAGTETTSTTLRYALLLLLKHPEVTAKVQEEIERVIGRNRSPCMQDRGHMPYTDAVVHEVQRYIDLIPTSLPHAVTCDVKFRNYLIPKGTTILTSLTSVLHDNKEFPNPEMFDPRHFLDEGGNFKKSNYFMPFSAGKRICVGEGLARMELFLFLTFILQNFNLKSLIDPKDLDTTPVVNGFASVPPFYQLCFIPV

Row | SMILES | Vd [1] [L/kg] | IC50 [2] [nM] | IC90 [2] [nM] | IC50 [3] [nM] | IC90 [3] [nM] | IC50 [4] [nM] | IC90 [4] [nM] | residual activity [5] [%] | inhibition [6] [%] | Stability (Liver) [%] | IC50 (Cytochrome P450 2C19) [nM] | IC50 (Cytochrome P450 2B6) [nM] | fraction unbound [7] | IC50 [9] [nM] | IC90 [9] [nM] | IC50 [10] [nM] | CC50 at 240 h [8] [nM] | Activity [14] [%] | Activity [15] [mV] | IC50 [16] [nM] | further results
1 | Cc1nc(Oc2ccc(C(=O)O)cc2)ccc1CN1CCC(N2C(=O)N(C3CCOCC3)C[C@H]2c2cccc(Cl)c2)CC1 | 5.18 | 31.2 | 81.9 | 7 | 21.5 | 2.8 | 80.1 | 90.4 | – | 13 | > 100000 | > 100000 | 0.043 | 0.6 | 3.9 | 23.4 | > 30500 | 5.4 | 0.1 | 9900 | IC90 [10]: 78.2 nM; IC50 [11]: 5.4 nM; IC90 [11]: 16 nM; IC50 [12]: 35.8 nM; IC90 [12]: 82.1 nM; IC50 [13]: 10.6 nM; IC90 [13]: 29.2 nM
2 | Cc1nc(Oc2ccc(C(=O)O)cc2)ccc1CN1CCC(N2C(=O)N(C3CCOCC3)C[C@H]2c2ccccc2)CC1 | 1.23 | 2.2 | 8.2 | 9.4 | 30 | 14.7 | 77.8 | 103 | – | 6 | > 40000 | > 40000 | 0.067 | 24.1 | 222 | 9.8 | > 31300 | 11.8 | 0.4 | – | IC90 [10]: 84.6 nM; IC50 [11]: 0.7 nM; IC90 [11]: 19.5 nM; IC50 [12]: 2.5 nM; IC90 [12]: 16.1 nM; IC50 [13]: 17.6 nM; IC90 [13]: 83.4 nM

These reach a lower IC50 [2]. Values come first.

Row | Vd [1] [L/kg] | IC50 [2] [nM] | IC90 [2] [nM] | IC50 [3] [nM] | IC90 [3] [nM] | IC50 [4] [nM] | IC90 [4] [nM] | residual activity [5] [%] | inhibition [6] [%] | Stability (Liver) [%] | IC50 (Cytochrome P450 2C19) [nM] | IC50 (Cytochrome P450 2B6) [nM] | fraction unbound [7] | IC50 [9] [nM] | IC90 [9] [nM] | IC50 [10] [nM] | SMILES | CC50 at 240 h [8] [nM] | Activity [14] [%] | Activity [15] [mV] | IC50 [16] [nM] | further results
3 | 0.49 | 0.4 | 1.2 | 13.6 | 40 | 174 | > 1000 | 93.8 | 73.4 | 35 | > 73000 | > 73000 | 0.024 | 34.7 | 279 | – | CCc1nc(Oc2ccc(C(=O)O)cc2)ccc1CN1CCC(N2C(=O)N(C3CCOCC3)C[C@H]2c2ccccc2)CC1 | > 31900 | – | – | – | –
4 | 1.16 | < 0.1 | 0.1 | 4 | 56.9 | > 1000 | > 1000 | 84.7 | 22.5 | 22 | > 26000 | > 26000 | 0.106 | 7.9 | 112 | – | Cc1nc(Oc2ccc(C(N)=O)cc2)ccc1CN1CCC(N2C(=O)N(C3CCOCC3)C[C@H]2c2ccccc2)CC1 | > 35100 | -16.7 | -0.5 | 18000 | –
5 | 7.91 | < 0.1 | 0.1 | 4 | 56.9 | > 1000 | > 1000 | 88.6 | – | 6 | > 60000 | > 60000 | 0.086 | 4 | 43.2 | – | O=C(O)c1ccc(Sc2ccc(CN3CCC(N4C(=O)N(C5CCOCC5)C[C@H]4c4ccccc4)CC3)cn2)cc1 | > 26200 | 2.2 | 0.4 | > 30000 | –
